Laboratory results reported in ChEMBL document CHEMBL1137739, “Synthesis of chlorovinyl sulfones as structural analogs of chalcones and their antiplasmodial activities” (Eur J Med Chem, 2009).

How the values were obtained:
[1] = system: Plasmodium falciparum; experiment: Antimalarial activity as parasite development after 48 hrs against chloroquine-sensitive Plasmodium falciparum W2 by FACS analysis; assay type: functional, organism-based; conditions: W2, 48 h, in the assay text read “chloroquine-resistant” for “chloroquine-sensitive”
Method in brief: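 Sorbitol-synchronized ring-stage P. falciparum W2, started at 0.1% parasitemia, grown in RPMI-1640 with 10% human serum under 3% O2/6% CO2/91% N2. Inhibitors were added from 1000× DMSO stocks for 48 h with no medium change. Cells were fixed in 1% formaldehyde/PBS pH 7.4 for 48 h at room temperature, then stained with 1 nM YOYO in 0.1% Triton X-100/PBS. Nucleated erythrocytes were counted by flow cytometry. IC50 came from nonlinear fits of % control parasitemia against concentration, duplicate experiments.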

[2] = system: Plasmodium falciparum; experiment: Antimalarial activity as inhibition of chloroquine-resistant Plasmodium falciparum mediated mice (Mus musculus) hemoglobin hydrolysis at 5 mM after 18 hrs; assay type: functional; set-up: scale not given: the % may be the effect or the level left
Method in brief: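 Parasite extract was incubated with native mouse haemoglobin, GSH (10 mM as added) and 0.2 M acetate buffer pH 5.4, with inhibitors added in DMSO, at 37 °C for 18 h. Reactions were stopped with reducing sample buffer and run on SDS-PAGE. Digestion was scored by densitometry of the 14 kDa globin band against a DMSO control, as intensity/mm2 ± SD.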

[3] = target: T1, Histidine-rich protein PFHRP-II (Plasmodium falciparum) (UniProt P05227); experiment: Inhibition of acetate buffer-induced hemozoin formation at 1.25 to 25 mM/well after 48 hrs; assay type: functional; set-up: scale not given: the % may be the effect or the level left
T1 sequence (whole entry): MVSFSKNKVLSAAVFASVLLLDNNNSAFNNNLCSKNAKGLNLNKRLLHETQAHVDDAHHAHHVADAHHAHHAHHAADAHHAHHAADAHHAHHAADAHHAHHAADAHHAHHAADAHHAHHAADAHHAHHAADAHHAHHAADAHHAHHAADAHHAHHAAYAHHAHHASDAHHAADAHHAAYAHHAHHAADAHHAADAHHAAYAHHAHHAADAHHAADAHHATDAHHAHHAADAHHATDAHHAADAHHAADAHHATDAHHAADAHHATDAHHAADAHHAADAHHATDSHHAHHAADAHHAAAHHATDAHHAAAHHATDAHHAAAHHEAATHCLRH
Method in brief: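 Hemin chloride solution (4 mM, in DMSO) was mixed in triplicate with compounds in DMSO at final 1.25–25 per well. Controls were water or DMSO. Reaction was started with 0.2 M acetate buffer pH 4.4 and run at 37 °C for 48 h. Pellets were centrifuged, washed twice with DMSO, dissolved in 0.2 N NaOH, diluted 1:2 in 0.1 N NaOH, and absorbance read at 405 nm.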

[4] = system: Plasmodium berghei; experiment: Antimalarial activity as reduced parasitaemia at day 4 in Peter's assay against Plasmodium berghei ANKA infected in NIH mice (Mus musculus) at 20 mg/kg intraperitoneal dose 2 hrs post infection then daily over 4 days; assay type: functional; set-up: scale not given: the % may be the effect or the level left
Method in brief: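 NIH mice (18–23 g) were infected i.p. with 10^6 P. berghei-infected red cells. Compound was dissolved in DMSO (0.1 M), diluted in 2% saline–Tween 20, and given at 20 mg/kg i.p. once daily for 4 days, starting 2 h after infection. Day-4 parasitemia was read from Giemsa-stained smears as % of untreated controls. Survival was also recorded. Analysis used one-way ANOVA and t-tests.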

[5] = system: Plasmodium berghei; experiment: Antimalarial activity as survival in Peter's assay at day 4 against Plasmodium berghei ANKA infected in NIH mice (Mus musculus) at 20 mg/kg intraperitoneal dose 2 hrs post infection then daily over 4 days
[6] = system: Plasmodium berghei; experiment: Antimalarial activity as reduced parasitaemia at day 4 in Peter's assay against Plasmodium berghei ANKA infected in NIH mice (Mus musculus) at 25 mg/kg intraperitoneal dose 2 hrs post infection then daily for 4 days; assay type: functional; set-up: scale not given: the % may be the effect or the level left
Method in brief: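 Chloroquine reference arm: NIH mice (18–23 g) were infected i.p. with 10^6 P. berghei-infected red cells and given 25 mg/kg once daily for 4 days, starting 2 h post-infection. Day-4 parasitemia was counted on Giemsa-stained smears, expressed relative to untreated controls, with survival recorded.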

[7] = system: Plasmodium berghei; experiment: Antimalarial activity as survival at day 4 in Peter's assay against Plasmodium berghei ANKA infected NIH mice (Mus musculus) at 25 mg/kg intraperitoneal dose 2 hrs post infection then daily for 4 days; assay type: functional
Method in brief: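 NIH mice (18–23 g) were infected i.p. with 10^6 P. berghei-infected erythrocytes. Dosing started 2 h later, i.p. once daily for 4 days, with compounds at 20 mg/kg and chloroquine at 25 mg/kg, from 0.1 M DMSO stocks diluted in 2% saline–Tween 20. Day-4 parasitaemia was read from Giemsa smears as % of untreated control, and survival as % of mice. Analysis used one-way ANOVA and t-tests.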

| SMILES | IC50 [1] | Activity [2] | Activity [3] | Activity [4] | Activity [5] | Activity [6] | Activity [7] |
| --- | --- | --- | --- | --- | --- | --- | --- |
| COc1cc(/C=C(\Cl)S(=O)(=O)c2ccccc2)cc(OC)c1OC | 10000 nM | <5% | < 5% | – | – | – | – |
| COc1ccc(/C=C(\Cl)S(=O)(=O)c2ccccc2)cc1 | 470 nM | <5% | < 5% | – | – | – | – |
| O=S(=O)(/C(Cl)=C/c1ccc2ccccc2c1)c1ccccc1 | 58 nM | 84.59% | < 5% | 6.25% | 72% | – | – |
| O=[N+]([O-])c1ccc(/C=C(\Cl)S(=O)(=O)c2ccccc2)cc1 | 73 nM | 79.19% | < 5% | – | – | – | – |
| CCN(CC)CCCC(C)Nc1ccnc2cc(Cl)ccc12 (stereo not drawn) [CHLOROQUINE] | – | 26.92% | 84.2% | – | – | 3% | 30 days |
| O=S(=O)(/C(Cl)=C/c1ccccc1)c1ccccc1 | > 10000 nM | 59.33% | < 5% | – | – | – | – |
| COc1cc(OC)c(/C=C(\Cl)S(=O)(=O)c2ccccc2)c(OC)c1 | 10000 nM | <5% | < 5% | – | – | – | – |
| O=S(=O)(/C(Cl)=C/c1ccc(F)cc1)c1ccccc1 | > 10000 nM | 52.72% | < 5% | – | – | – | – |
| O=S(=O)(/C(Cl)=C/c1ccc(Cl)cc1)c1ccccc1 | 83 nM | 74.92% | < 5% | – | – | – | – |
| O=S(=O)(/C(Cl)=C/c1ccc2c(c1)OCO2)c1ccccc1 | 53 nM | 37.34% | < 5% | – | – | – | – |
| O=S(=O)(/C(Cl)=C/c1cccc2ccccc12)c1ccccc1 | 75 nM | 76.69% | < 5% | – | – | – | – |
| O=S(=O)(/C(Cl)=C/c1cc2ccccc2nc1Cl)c1ccccc1 | 25 nM | 28.49% | < 5% | – | – | – | – |
| O=S(=O)(/C(Cl)=C/c1ccccc1Cl)c1ccccc1 | > 10000 nM | 65.81% | < 5% | – | – | – | – |
| CC(=O)N[C@@H](CC(C)C)C(=O)N[C@@H](CC(C)C)C(=O)N[C@H](C=O)CCCNC(=N)N [LEUPEPTIN] | – | 89.75% | – | – | – | – | – |
| COc1cc(OC)c(OC)cc1/C=C(\Cl)S(=O)(=O)c1ccccc1 | > 10000 nM | 11.07% | < 5% | – | – | – | – |
| O=S(=O)(/C(Cl)=C/c1ccc(Cl)c(Cl)c1)c1ccccc1 | 59 nM | 95.04% | < 5% | 13.4% | 50% | – | – |
| N#Cc1ccc(/C=C(\Cl)S(=O)(=O)c2ccccc2)cc1 | > 10000 nM | 44.73% | < 5% | – | – | – | – |
| CC(C)CC(=O)N[C@H](C(=O)N[C@H](C(=O)N[C@@H](CC(C)C)[C@@H](O)CC(=O)N[C@@H](C)C(=O)N[C@@H](CC(C)C)[C@@H](O)CC(=O)O)C(C)C)C(C)C [PEPSTATIN] | – | 93.77% | – | – | – | – | – |
| O=S(=O)(/C(Cl)=C/c1ccc(Cl)cc1Cl)c1ccccc1 | 960 nM | 75.3% | < 5% | – | – | – | – |
